A short description of series [1]: Cytotoxicity against human TZM-bl cells assessed as cell viability at 50 ug after 48 hrs by MTT assay. Type of series: cell-based. As to conditions: read-out: Activity. The procedure, abridged:
(§1)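 TZM-bl cells, 3 × 10³ per well, incubated 48 h at 37 °C in 5% CO₂ with or without compound. MTT (5 mg/mL reagent) added for 3 h, then solubilised in 20% SDS/50% DMF in PBS. OD read at 570 nm with 690 nm reference. Viability = [(OD treated − OD virus control)/(OD uninfected − OD virus control)] × 100.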
A general note: Tetrazolium dyes change colour on reduction, which living cells bring about.

Series [2] in a line: Cytotoxicity against human TZM-bl cells assessed as cell viability at 20 ug after 48 hrs by MTT assay. Type of series: cell-based. As to conditions: read-out: Activity. The method in brief:
as §1

Series [3] is described as follows: Cytotoxicity against human TZM-bl cells assessed as cell viability at 10 ug after 48 hrs by MTT assay. As to conditions: read-out: Activity. Type of series: cell-based. The procedure, abridged: as §1
A short description of series [4]: Cytotoxicity against human TZM-bl cells assessed as cell viability at 100 ug after 48 hrs by MTT assay. The note with it: read-out: Activity. Type of series: cell-based. The procedure, abridged:
as §1

Series [5] can be described thus: Cytotoxicity against human CEM cells expressing green fluorescent protein assessed as cell viability at 10 ug after 48 hrs by MTT assay. Type of series: cell-based, CCRF-CEM. As to conditions: read-out: Activity.
The nature of series [6]: Cytotoxicity against human CEM cells expressing green fluorescent protein assessed as cell viability at 20 ug after 48 hrs by MTT assay. Type of series: cell-based, CCRF-CEM. The note with it: read-out: Activity.
Series [7] can be described thus: Cytotoxicity against human CEM cells expressing green fluorescent protein assessed as cell viability at 50 ug after 48 hrs by MTT assay. Type of series: cell-based, CCRF-CEM. The note with it: read-out: Activity.
Series [8] is described as follows: Cytotoxicity against human CEM cells expressing green fluorescent protein assessed as cell viability at 100 ug after 48 hrs by MTT assay. The note with it: read-out: Activity. Type of series: cell-based, CCRF-CEM.
Series [9] has as its system Human immunodeficiency virus 1. Description: Antiviral activity against 0.025 MOI Human immunodeficiency virus 1 infected in human TZM-bl cells at 2 ug/ml after 48 hrs by beta-galactosidase assay. In kind it is functional. The note with it: Human immunodeficiency virus 1, TZM-bl. The procedure, abridged: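 TZM-bl cells, 2.0 × 10⁵ per well, cultured overnight at 37 °C in 5% CO₂. Virus with treatments added for 4 h. Cells then washed twice in serum-free DMEM and refed with DMEM + 10% FCS. Compounds re-added and cells incubated 48 h. Cells fixed in 1% glutaraldehyde for 10 min and stained 24 h at 37 °C. Blue foci counted microscopically; % inhibition = 100 − (foci treated/foci untreated infected × 100). AZT positive control.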

The subject of series [10] is Human immunodeficiency virus 1. Description: Antiviral activity against 0.05 MOI Human immunodeficiency virus 1 NL4.3 infected in human CEM cells expressing green fluorescent protein at 20 ug/ml after 8 days by fluorometric analysis. In kind it is functional. As to conditions: Human immunodeficiency virus 1, NL4.3, CCRF-CEM, 192 h. The procedure, abridged: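 CEM-GFP cells seeded at 2.0 × 10⁵ cells/mL with compounds in duplicate. AZT ([…]) was the positive control; 50% ethanol and distilled water were vehicle controls. Cells incubated at 37 °C in 5% CO₂. On day 5, 0.4 mL of suspension was replaced with 1 mL fresh medium and compounds were re-added, then incubation continued. % inhibition = 100 − (GFP fluorescence treated/untreated infected × 100).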

Series [11] is described as follows: Partition coefficient, log P of the compound. In kind it is physicochemical. As to conditions: octanol/water.

The inhibition is the share of the control response that was lost under treatment. A word on the logP: it is the decadic logarithm of the partition coefficient of the neutral form, usually between octanol and water. For the molecule `O=C1Nc2ccccc2[C@]12C[C@H]2CCl`, the viability at 48 h, 50 ug in [1] was determined as 87%; in series [7] it was 83%. Moreover, the viability at 48 h, 20 ug in series [2] amounted to 92%; in series [6], 87%. Further, the viability at 48 h, 10 ug in [3] turned out to be 93%; in [5], 91%. Also, the viability at 48 h, 100 ug worked out at 86% in series [4] and 88% in [8]. In addition, at 2 µg/mL the inhibition in series [9] was 7%. 20 µg/mL produced 2% inhibition in [10]. The molecule further registered a logP in series [11] of 1.95.
Regarding `Cc1ccc2c(c1)[C@]1(C[C@H]1CO)C(=O)N2`, the viability at 48 h, 50 ug in series [1] came to 95%; in [7] it was 100%. Further, the viability at 48 h, 20 ug was found to be 100% in series [2] and 101% in series [6]. Further, the viability at 48 h, 10 ug in series [3] was determined as 102%; in series [5] it was 105%. Besides, the viability at 48 h, 100 ug in [4] turned out to be 93%; in series [8], 100%. Further, the inhibition at 2 µg/mL in series [9] was determined as 6%. This molecule also showed an inhibition at 20 µg/mL in series [10] of 3%. The molecule also displayed a logP in series [11] of 1.21.
In the case of `O=C1Nc2ccc([N+](=O)[O-])cc2[C@]12C[C@H]2CO`, the viability at 48 h, 50 ug in [1] came out at 104%; in series [7], 122%. In addition, the viability at 48 h, 20 ug in [2] came to 107%; in [6] it was 127%. The viability at 48 h, 10 ug came out at 100% in [3] and 119% in series [5]. Moreover, the viability at 48 h, 100 ug in series [4] stood at 109%; in series [8], 116%. Further, testing at 2 µg/mL in series [9] gave an inhibition of 5%. Moreover, 20 µg/mL produced 3% inhibition in [10]. For the same molecule, the logP in series [11] is 0.54.
With `O=C1Nc2ccc(OC(F)(F)F)cc2[C@]12C[C@H]2CCl`, the results for the viability at 48 h, 50 ug in [1] and in [7] were 66% and 37%, respectively. For the same molecule, the viability at 48 h, 20 ug in series [2] was determined as 95%; in series [6], 74%. In addition, the viability at 48 h, 10 ug was determined as 91% in [3] and 94% in series [5]. The results for the viability at 48 h, 100 ug in series [4] and in [8] were 60% and 2%, respectively. This molecule also came in with an inhibition at 2 µg/mL in series [9] of 9%. Besides, 20 µg/mL produced 3% inhibition in series [10]. The lipophilicity (logP) in [11] worked out at 3.48.
`O=C1Nc2ccc(OC(F)(F)F)cc2[C@]12C[C@H]2CO`: the viability at 48 h, 50 ug was 62% in [1] and 33% in series [7]. Also, the results for the viability at 48 h, 20 ug in series [2] and in series [6] were 93% and 72%, respectively. In addition, the viability at 48 h, 10 ug came to 90% in [3] and 91% in series [5]. The viability at 48 h, 100 ug in series [4] was determined as 60%; in [8], 3%. Besides, at 2 µg/mL the inhibition in series [9] was 10%. Further, in series [10], 20 µg/mL produced 7% inhibition. This molecule yielded a logP in [11] of 1.89.
As to `Cc1ccc2c(c1)[C@]1(C[C@H]1CCl)C(=O)N2`, the viability at 48 h, 50 ug turned out to be 88% in series [1] and 85% in [7]. Moreover, the viability at 48 h, 20 ug turned out to be 91% in series [2] and 89% in series [6]. The viability at 48 h, 10 ug was found to be 93% in [3] and 92% in [5]. Further, the viability at 48 h, 100 ug in series [4] turned out to be 87%; in series [8], 81%. Moreover, testing at 2 µg/mL in series [9] gave an inhibition of 8%. The same molecule returned an inhibition at 20 µg/mL in series [10] of 5%. The logP in series [11] came out at 2.44.
For `O=C1Nc2ccc([N+](=O)[O-])cc2[C@]12C[C@H]2CCl`, the viability at 48 h, 50 ug in series [1] is 101%; in [7], 103%. For the same molecule, the viability at 48 h, 20 ug in series [2] came out at 102%; in series [6], 118%. Further, the figures for the viability at 48 h, 10 ug in [3] and in series [5] were 102% and 101%, respectively. Also, the viability at 48 h, 100 ug in series [4] was determined as 92%; in [8] it was 76%. In [9], this molecule had an inhibition at 2 µg/mL of 6%. For the same molecule, the inhibition at 20 µg/mL in series [10] came to 4%. The same molecule came in with a logP in series [11] of 1.84.
With `O=C1Nc2ccccc2[C@]12C[C@H]2CO`, the viability at 48 h, 50 ug in series [1] and in series [7] was 92% in each case. Besides, the viability at 48 h, 20 ug in [2] came to 98%; in series [6], 95%. Further, the values for the viability at 48 h, 10 ug in [3] and in series [5] were 99% and 96%, respectively. Besides, the viability at 48 h, 100 ug in series [4] came out at 89%; in series [8], 90%. The same molecule showed an inhibition at 2 µg/mL in [9] of 4%. Further, in [10], testing at 20 µg/mL gave an inhibition of 6%. This molecule also gave a logP in [11] of 2.19.

(Values after ChEMBL document CHEMBL1759956, “Rhodium(II) acetate-catalyzed stereoselective synthesis, SAR and anti-HIV activity of novel oxindoles bearing cyclopropane ring” (Eur J Med Chem, 2011).)
